Bioassay records deposited in PubChem by Johns Hopkins Ion Channel Center.
In the library only some 3.7% were active in any assay of this set; here they are far more common.
KCNK3 inh – human KCNK3 channel inhibition, primary screen. CHO-KCNK3 thallium flux, FluxOR fluorescence; active compounds read low. B-score at 10 µM. 340,000 tested, 0.84% active;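 active = B-score under library mean minus 4 SD, starting fluorescence ratio at most library mean plus 5 SD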;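 also: more negative B-score means stronger inhibition of thallium flux through KCNK3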
Kir21 block – inhibitors of mouse Kir2.1 inward-rectifier potassium channel. HEK293-Kir2.1, FluxOR thallium flux fluorescence; active compounds read low. B-score at 10 µM. 310,000 tested, 0.85% active. AID 1672;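 active = fluorescence ratio B-score at or below minus 3 SD of library scores, with starting-brightness B-score within 2 SD, cut at about -4.2 in these data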;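 also: channel flux triggered by added potassium and thallium sulfate stimulus; B-score of peak minus minimum fluorescence over baseline after thallium stimulus; more negative B-score means stronger Kir2.1 block with less thallium influx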
Target sequence (P35561 whole entry, looked up): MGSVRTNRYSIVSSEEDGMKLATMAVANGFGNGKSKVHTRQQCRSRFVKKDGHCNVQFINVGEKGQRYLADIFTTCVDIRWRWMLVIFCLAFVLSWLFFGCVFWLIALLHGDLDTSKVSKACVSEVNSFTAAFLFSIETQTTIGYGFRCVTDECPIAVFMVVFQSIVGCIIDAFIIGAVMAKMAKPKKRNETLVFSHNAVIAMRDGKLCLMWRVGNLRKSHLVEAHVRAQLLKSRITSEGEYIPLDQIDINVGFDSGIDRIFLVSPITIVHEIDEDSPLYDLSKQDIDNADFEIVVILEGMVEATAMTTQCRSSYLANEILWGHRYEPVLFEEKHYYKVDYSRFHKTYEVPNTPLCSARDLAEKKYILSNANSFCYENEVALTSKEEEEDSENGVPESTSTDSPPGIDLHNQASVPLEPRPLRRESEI
KCNK9 inh-1 – inhibitors of human KCNK9 two-pore domain potassium channel; HEK293 KCNK9, FluxOR thallium flux fluorescence; active compounds read low; Q9NPC2; AID 488922; B-score at 10 µM; 310,000 tested, 1.2% active;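 active = ratio B-score over 3 SD below the library mean, with starting fluorescence within 5 SD of its mean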;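 also: negative B-score means less thallium flux so channel inhibition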
KCNQ1 act – potentiates or activates the human KCNQ1 potassium channel. P51787. CHO-K1 KCNQ1, thallium flux FluxOR fluorescence; active compounds read high. B-score at 10 µM. 310,000 tested, 0.35% active. AID 2648;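 active = fluorescence ratio B-score, a plate-corrected score, at least three library SD, with initial intensity B-score within 5 SD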
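assay system = CHO-K1 cells stably expressing KCNQ1 | medium = assay buffer, equal DMSO in all wells | timing = 37 °C overnight plating, 90-min dark dye load, 20-min compound pretreatment | measured by = kinetic FluxOR thallium fluorescence, 10-s 1-Hz baseline, 110-s post-stimulus read | measure = fluorescence change relative to baseline, converted to B score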
hERG rescue – shields human hERG channel from block by proarrhythmic agents. CHO-hERG, FluxOR thallium flux, dofetilide IC70 present. activation (rescue from dofetilide block), less the hit threshold, % at 10 µM. 310,000 tested, 0.51% active. Q12809;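 active = activation above the mean of controls blocked by dofetilide plus 5 SD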;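 also: thallium influx through hERG after potassium depolarization seen as dye fluorescence rise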
KCNQ1 inh – blocks the human KCNQ1 potassium channel. B-score at 10 µM. 310,000 tested, 1.3% active. P51787. CHO-K1 KCNQ1, FluxOR thallium flux fluorescence; active compounds read high;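 active = compounds whose thallium flux B-score, printed positive for inhibition, exceeds three library SD while starting fluorescence stays within three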;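 also: channel opened by potassium depolarization with thallium stimulus after 20 min compound exposure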
hERG inh – hERG (human) inhibition as Kir2.1 counter-screen; shares compounds with Kir21 block; hERG-expressing cells, thallium flux; inhibition, % at 10 µM; 320 tested, 20% active; AID 2236;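 also: host cells are CHO cells stably expressing hERG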
KCNK9 inh-2 – human KCNK9 off-target activity of Kir2.1 blockers. shares compounds with Kir21 block. KCNK9-expressing cells, ion flux inhibition. inhibition, % at 10 µM. 320 tested, 5% active. AID 2329
Kir21 ephys inh – blocks mouse Kir2.1 current in automated electrophysiology | AID 463252 | inhibition, % at 25 µM | 320 tested, 71% active | Kir2.1 cells, automated patch-clamp current inhibition | shares compounds with Kir21 block
Numbers without * were called inactive; i = inactive; · = no result shown. Unless noted, no rule for the calls is given here.

SMILES	KCNK3 inh	Kir21 block	KCNK9 inh-1	KCNQ1 act	hERG rescue	KCNQ1 inh	others
O=C1N=C2SCCN2/C1=C\c1ccccc1Cl	i	-2.3	i	i	-11	i
Nc1nc(C2CC2)c(Sc2sc(N)nc2C2CC2)s1	i	-8.2*	i	i	-8	i	hERG inh=i;KCNK9 inh-2=i;Kir21 ephys inh=6.1%*
Fc1ccc(COc2ccccc2CNCc2ccncc2)cc1	i	-2	i	i	-4	i
CCCCN(CCCNC(=O)CN1C(=O)COc2ccc(S(=O)(=O)N3CCC(C)CC3)cc21)Cc1ccccc1	i	-5.7*	i	i	-11	i	hERG inh=i;KCNK9 inh-2=i;Kir21 ephys inh=i
COc1ccc(S(=O)(=O)N2CCCCCC2)cc1C(=O)N1CCN(c2ccccc2O)CC1	i	-0.54	i	i	-11	i
Cc1ccc2nc(Cl)c(CNCc3ccccc3)cc2c1	i	-12*	i	i	-9	i	hERG inh=i;KCNK9 inh-2=i;Kir21 ephys inh=i
COc1cccc(C(=O)N2CCC(CCC(=O)Nc3cccc(C)c3)CC2)c1	i	0.64	i	i	-12	i
CC(C)c1ccc(C(C)NCCS(=O)(=O)c2ccc(Cl)cc2)cc1 (stereo not drawn)	i	-8*	i	i	-15	i	hERG inh=i;KCNK9 inh-2=i;Kir21 ephys inh=5.1%*
Cc1nn(C(C)C(=O)N/N=C/c2ccc(N(C)C)cc2)c(C)c1[N+](=O)[O-] (stereo not drawn)	i	-1.4	-7.9*	i	0	i
COc1cccc(C(C)NC(=S)NCc2ccc(F)cc2)c1 (stereo not drawn)	i	-6.8*	i	i	-15	i	hERG inh=i;KCNK9 inh-2=31%*;Kir21 ephys inh=43%*
O=[N+]([O-])c1ccc(Sc2nccn2Cc2ccccc2)c([N+](=O)[O-])c1	i	-7.2*	i	i	-6	i	hERG inh=i;KCNK9 inh-2=i;Kir21 ephys inh=35%*
CCOCc1cn(CC(=O)c2ccc([N+](=O)[O-])cc2)c(C)nc1=N	i	3.1	i	i	-6	i	hERG inh=i;KCNK9 inh-2=i;Kir21 ephys inh=i
CC(C)CCC(CCNCc1ccccn1)c1ccc(Cl)cc1 (stereo not drawn)	i	-6.7*	i	i	-14	i	hERG inh=70%*;KCNK9 inh-2=i;Kir21 ephys inh=i
COc1cc(OC)c(OC)cc1CCC(C)NCCC(c1ccccc1)c1ccccc1 (stereo not drawn)	i	-11*	i	i	-21	i	hERG inh=68%*;KCNK9 inh-2=i;Kir21 ephys inh=5.1%*
COc1ccc(S(=O)(=O)N2CCc3ccccc32)cc1OC	i	-6.2*	i	i	-10	i	hERG inh=i;KCNK9 inh-2=i;Kir21 ephys inh=24%*
O=c1nc2c(-c3cccc(Br)c3)n[nH]n2c2ccccc12	i	-0.05	i	i	-1	i
Cc1ccc(S(=O)(=O)N2CCOCC2)cc1NC(=O)COC(=O)CNC(=O)c1ccc(C(C)(C)C)cc1	i	-0.02	i	i	-9	i
CCc1cc2c(CN3CCN(Cc4ccccc4)CC3)cc(=O)oc2cc1O	i	-6*	i	i	-6	i	hERG inh=i;KCNK9 inh-2=i;Kir21 ephys inh=i
COCCn1c(=NC(=O)CSC(C)=O)sc2cc(F)ccc21	i	0	i	i	-2	i
CCOC(=O)c1sc2ncnc(NCC(c3cccs3)N(C)C)c2c1C (stereo not drawn)	i	2.5	i	55*	20*	i
CC[n+]1c(/C=C/c2ccc(OC)c(OC)c2)ccc2ccccc21	i	0	i	i	-7	i
O=C(Nc1cccc(NC(=O)c2cccs2)c1)c1ccc(F)cc1	i	1	-7.4*	i	-4	i
CCn1c(COc2ccc(C)cc2)nnc1SCc1ccc(C#N)cc1	i	-7.9*	i	i	-13	i	hERG inh=i;KCNK9 inh-2=i;Kir21 ephys inh=7.3%*
Cc1ccc(Cl)cc1N1CCN(Cc2nnnn2Cc2ccco2)CC1	i	-1.5	i	i	-4	i
CN(C)c1ccc(CNC(=O)CCNS(=O)(=O)c2cc(Br)cnc2N)cc1	i	1.8	i	i	-4	i
SMILES	KCNK3 inh	Kir21 block	KCNK9 inh-1	KCNQ1 act	hERG rescue	KCNQ1 inh	others
CCN(CC)C(=O)C1CCCN(C(=O)c2oc3ccc(C)cc3c2C)C1 (stereo not drawn)	i	0.51	i	i	-9	i
O=C(Cc1cccs1)Nc1ccc(F)cc1	i	0.05	i	i	-2	i
Cc1onc(-c2ccccc2)c1CNS(=O)(=O)c1cccc(Cl)c1	i	-9.8*	i	i	-4	i	hERG inh=i;KCNK9 inh-2=i;Kir21 ephys inh=12%*
CCOC(=O)C(=CNc1ccc2c(c1)CCN2C(C)=O)C(=O)OCC	i	-0.37	i	i	-16	i
COc1cc(C(=S)N2CCOCC2)ccc1OC(=O)c1ccc([N+](=O)[O-])cc1[N+](=O)[O-]	i	-0.01	i	i	5.9*	i
O=C(CN1CCN(Cc2ccc(Cl)cc2)CC1)N1CCc2ccccc21	i	-9.5*	i	i	-5	i	hERG inh=i;KCNK9 inh-2=i;Kir21 ephys inh=16%*
Cc1cc(S(=O)(=O)Nc2ccc3cn[nH]c3c2)c(C)cc1Cl	i	-5.2*	i	i	-15	i
CCN(CC)c1nc2ccccc2c(N)c1-c1ccccc1	i	-5.1*	i	i	-11	i
NC(=O)C1=C[C@@H](C2CCCCC2)C[C@@H](OCc2ccc(CO)cc2)O1	i	-7.7*	i	i	-10	i	hERG inh=i;KCNK9 inh-2=i;Kir21 ephys inh=26%*
CC(C(=O)N1CCc2ccccc21)N1CCN(Cc2ccccc2)CC1 (stereo not drawn)	i	-1.3	i	i	-5	i
CCc1cc2c3c(c(=O)oc2cc1OCC(=O)OC)CCCC3	i	-1.9	i	i	-10	i
Cc1ccc(C(=O)NCCSc2c(C)[nH]c3ccccc23)cc1[N+](=O)[O-]	i	-1.1	i	i	-12	i
COc1ccc(Nc2nc(-c3cccs3)cs2)c(OC)c1	i	-2.8	i	i	-14	i
CCCN(C(=O)c1cn(-c2ccccc2)nc1-c1ccc(OC)cc1)C1CCS(=O)(=O)C1 (stereo not drawn)	i	1.2	i	8*	-1	i
Cc1ccccc1C(=O)NNC(=O)C(=O)Nc1cccc(Cl)c1C	i	-0.31	i	47*	13*	i
C/C(CC(=O)Nc1cc(C)ccn1)=N\NC(=O)c1cccc(F)c1	i	-0.66	i	i	-9	i
